ChEMBL document CHEMBL1140801, “Potency and selectivity of P2/P3-modified inhibitors of cysteine proteases from trypanosomes” (Bioorg Med Chem Lett, 2008)

Key:
Trypanosoma brucei [1] = test: Ratio of Kinact to Ki of Trypanosoma brucei rhodesain
Outline: (§1)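 Rhodesain at 2 nM was added to inhibitor dilutions (10 to 0.01 μM) containing 10 μM Z-Phe-Arg-AMC in buffer A. Progress curves were run for 300 s at room temperature. Linear k_obs versus [I] gave k_ass by linear regression. Hyperbolic dependence gave k_inact and K_i by nonlinear fit to a two-step irreversible mechanism.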

[2] = (§2) Inhibition of Trypanosoma brucei rhodesain; outline: as §1
Trypanosoma brucei [3] = test: as §2; outline: as §1
Trypanosoma brucei [4] = test: Ratio of Kinact to Ki of Trypanosoma brucei cathepsin B
Outline: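 TbCatB at 40 nM was added to inhibitor dilutions (10–0.1 μM) containing 10 μM Z-Phe-Arg-AMC in buffer A. Progress curves were run for 300 s at room temperature. For hyperbolic k_obs dependence, k_inact and K_i were fitted by nonlinear regression to a two-step irreversible inhibition equation, with an [S]/K_m correction.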

[5] = molecular target: Cruzipain (Trypanosoma cruzi) (UniProt P25779); test: Ratio of Kinact to ki of Trypanosoma cruzi cruzain
Cruzipain (Trypanosoma cruzi), sequence (P25779 123-467 limits assumed): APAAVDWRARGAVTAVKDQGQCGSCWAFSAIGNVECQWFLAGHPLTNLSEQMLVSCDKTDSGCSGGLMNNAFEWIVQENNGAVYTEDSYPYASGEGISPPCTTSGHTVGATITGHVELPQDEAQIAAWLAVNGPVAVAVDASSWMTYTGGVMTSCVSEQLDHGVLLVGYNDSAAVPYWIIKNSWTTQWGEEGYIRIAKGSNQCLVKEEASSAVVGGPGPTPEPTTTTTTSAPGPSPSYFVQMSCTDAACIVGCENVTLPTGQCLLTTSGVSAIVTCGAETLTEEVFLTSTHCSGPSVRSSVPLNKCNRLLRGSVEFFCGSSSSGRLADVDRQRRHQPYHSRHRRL
Outline: (§3)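 Cruzain at 2 nM was added to inhibitor dilutions (10 to 0.01 μM) containing 10 μM Z-Phe-Arg-AMC in buffer A. Progress curves were run for 150 s at room temperature. k_ass came from linear regression when k_obs was linear in [I]. If saturating, k_inact and K_i came from nonlinear fitting to a two-step irreversible inhibition model.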

[6] = molecular target: Cruzipain (Trypanosoma cruzi) (UniProt P25779); test: (§4) Inhibition of Trypanosoma cruzi cruzain; outline: as §3
Cruzipain = Cruzipain (Trypanosoma cruzi, UniProt P25779); test: as §4; outline: as §3
Cruzipain, sequence (P25779 whole entry): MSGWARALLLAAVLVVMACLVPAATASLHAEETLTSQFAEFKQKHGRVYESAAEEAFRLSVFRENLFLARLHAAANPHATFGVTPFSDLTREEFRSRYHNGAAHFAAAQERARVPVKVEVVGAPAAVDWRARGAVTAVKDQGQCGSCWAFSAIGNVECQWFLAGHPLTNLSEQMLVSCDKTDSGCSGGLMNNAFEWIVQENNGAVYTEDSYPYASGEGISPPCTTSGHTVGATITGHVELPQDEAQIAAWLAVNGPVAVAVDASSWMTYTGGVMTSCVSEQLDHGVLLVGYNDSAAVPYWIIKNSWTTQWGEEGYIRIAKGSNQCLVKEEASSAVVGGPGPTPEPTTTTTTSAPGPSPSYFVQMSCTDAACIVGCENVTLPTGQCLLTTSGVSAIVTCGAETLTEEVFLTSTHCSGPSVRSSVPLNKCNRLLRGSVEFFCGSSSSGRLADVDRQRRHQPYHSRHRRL

J774 = test: Cytotoxicity against mouse J774 macrophage; assay type: cell-based
Outline: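 J774 macrophages infected with T. cruzi were treated with compound at 10 μM. Macrophage toxicity was scored yes/no alongside macrophage survival in days.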

Trypanosoma cruzi = test: Antiparasitic activity against Trypanosoma cruzi in J774 macrophage; assay type: functional
Outline: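 T. cruzi-infected J774 macrophages exposed to compound at 10 μM; read-out is how many days the macrophages survive, with macrophage toxicity also scored. Untreated infected cultures serve as control.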

SMILES | Ratio (Trypanosoma brucei [1]) [M⁻¹ s⁻¹] | Ki [2] [nM] | Kinact (Trypanosoma brucei [3]) [s⁻¹] | Ka (Trypanosoma brucei [4]) [M⁻¹ s⁻¹] | Ratio [5] [M⁻¹ s⁻¹] | Kinact [6] [s⁻¹] | Ki (Cruzipain) [nM] | Activity (J774) | Survival (Trypanosoma cruzi) [days] | Ratio (Trypanosoma brucei [4]) [M⁻¹ s⁻¹] | Ka [5] [M⁻¹ s⁻¹] | Ka (Trypanosoma brucei [1]) [M⁻¹ s⁻¹]
Cc1cccc(C[C@H](NC(=O)c2ccc3c(c2)OCCO3)C(=O)N[C@H](/C=C/S(=O)(=O)c2ccccc2)CCc2ccccc2)c1 | 252000 | 37 | 0.0093 | 650 | 14000 | 0.001 | 71 |  |  |  |  | 
Cc1ccc(C[C@H](NC(=O)c2ccccn2)C(=O)N[C@H](/C=C/S(=O)(=O)c2ccccc2)CCc2ccccc2)cc1 | 327000 | 880 | 0.29 | 60 | 16000 | 0.027 | 1700 |  |  |  |  | 
O=C(N[C@@H](Cc1ccccc1)C(=O)N[C@H](/C=C/S(=O)(=O)c1ccccc1)CCc1ccccc1)c1cc(F)cc(F)c1 | 317000 | 66 | 0.021 |  | 31000 | 0.31 | 980 | Toxic | 12 |  |  | 
O=C(N[C@@H](Cc1cccc(C(F)(F)F)c1)C(=O)N[C@H](/C=C/S(=O)(=O)c1ccccc1)CCc1ccccc1)c1cc(F)cc(F)c1 | 52000 | 33 | 0.0017 |  |  |  |  | Non-toxic | 23 |  |  | 
O=C(N[C@@H](Cc1cccc(C(F)(F)F)c1)C(=O)N[C@H](/C=C/S(=O)(=O)c1ccccc1)CCc1ccccc1)c1ccccn1 | 6000 | 280 | 0.0017 | 500 | 3100 | 0.00047 | 150 |  |  |  |  | 
CN1CCN(C(=O)N[C@@H](Cc2ccccc2)C(=O)N[C@H](/C=C/S(=O)(=O)c2ccccc2)CCc2ccccc2)CC1 [K-777] |  | 270 |  | 1000 |  |  |  | Non-toxic | 42 |  |  | 
O=C(N[C@@H](Cc1ccccc1)C(=O)N[C@H](/C=C/S(=O)(=O)c1ccccc1)CCc1ccccc1)c1ccccn1 | 150000 | 910 | 0.14 | 70 | 120000 | 0.03 | 250 | Non-toxic | 42 |  |  | 
Cc1ccc(C[C@H](NC(=O)N2CCN(C)CC2)C(=O)N[C@H](/C=C/S(=O)(=O)c2ccccc2)CCc2ccccc2)cc1 | 852000 | 120 | 0.11 |  |  |  |  |  |  | 10000 | 440000 | 
CN1CCN(C(=O)N[C@@H](Cc2cccc(C(F)(F)F)c2)C(=O)N[C@H](/C=C/S(=O)(=O)c2ccccc2)CCc2ccccc2)CC1 |  |  |  | 400 | 53000 | 0.009 | 170 | Toxic | 42 |  |  | 81000
Cc1cccc(C[C@H](NC(=O)c2ccc(C(F)(F)F)cc2)C(=O)N[C@H](/C=C/S(=O)(=O)c2ccccc2)CCc2ccccc2)c1 | 116000 | 43 | 0.005 |  | 38000 | 0.0035 | 92 | Toxic | 8 |  |  | 
Cc1ccc(C[C@H](NC(=O)c2ccc3c(c2)OCCO3)C(=O)N[C@H](/C=C/S(=O)(=O)c2ccccc2)CCc2ccccc2)cc1 | 1.57e+06 | 20 | 0.031 | 600 | 311000 | 0.006 | 19 |  |  |  |  | 
CN1CCN(C(=O)N[C@@H](Cc2cccnc2)C(=O)N[C@H](/C=C/S(=O)(=O)c2ccccc2)CCc2ccccc2)CC1 |  |  |  | 800 | 45000 | 0.16 | 3600 |  |  |  |  | 55000
Cc1cccc(C[C@H](NC(=O)c2cc(F)cc(F)c2)C(=O)N[C@H](/C=C/S(=O)(=O)c2ccccc2)CCc2ccccc2)c1 | 456000 |  | 0.023 |  | 105000 | 0.0052 | 50 | Toxic | 12 | 16000 |  | 
O=C(N[C@@H](Cc1ccccc1)C(=O)N[C@H](/C=C/S(=O)(=O)c1ccccc1)CCc1ccccc1)c1ccc2c(c1)OCCO2 | 223000 | 85 | 0.019 | 540 | 70000 | 0.0056 | 80 |  |  |  |  | 
Cc1ccc(C[C@H](NC(=O)c2cc(F)cc(F)c2)C(=O)N[C@H](/C=C/S(=O)(=O)c2ccccc2)CCc2ccccc2)cc1 | 366000 | 30 | 0.011 |  | 34000 | 0.012 | 350 |  |  |  |  | 
Cc1ccc(C[C@H](NC(=O)c2ccc(C(F)(F)F)cc2)C(=O)N[C@H](/C=C/S(=O)(=O)c2ccccc2)CCc2ccccc2)cc1 | 420000 | 33 | 0.014 |  | 109000 | 0.0049 | 45 |  |  |  |  | 
Cc1cccc(C[C@H](NC(=O)c2ccccn2)C(=O)N[C@H](/C=C/S(=O)(=O)c2ccccc2)CCc2ccccc2)c1 | 173000 | 230 | 0.04 | 100 | 36000 | 0.01 | 280 |  |  |  |  | 
Cc1cccc(C[C@H](NC(=O)N2CCN(C)CC2)C(=O)N[C@H](/C=C/S(=O)(=O)c2ccccc2)CCc2ccccc2)c1 | 517000 | 170 | 0.088 |  | 257000 | 0.86 | 3300 | Non-toxic | 42 | 19000 |  | 
O=C(N[C@@H](Cc1ccccc1)C(=O)N[C@H](/C=C/S(=O)(=O)c1ccccc1)CCc1ccccc1)c1ccc(C(F)(F)F)cc1 | 104000 | 87 | 0.009 | < 5 | 100000 | 0.0097 | 97 | Non-toxic | 8 |  |  | 
